Activity calls are given as the source filed them. No cut-off for these calls is given here.
Columns and labels:
L02 = test: Antiproliferative activity against human HL-7702 cells after 48 hrs by MTT assay; format: functional, cell-based; settings: L02, 48 h
Summary of the method: (§1)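 MTT read-out of antiproliferative activity across cancer lines HepG-2, NCI-H460, MGC-803, A549 and MG-63 and normal liver line HL-7702. IC50 given as mean ± S.D. of three separate experiments, each run in triplicate.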

[1] = Inhibition of TNF-alpha induced NF-kappaB activation in human A549 cells after 7 hrs by Bright-Glo luciferase reporter gene assay; format: cell-based; settings: Homo sapiens, A549, 7 h; read-out: IC50
Summary of the method: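 A549 cells transiently cotransfected with an NF-κB-Luc reporter and stimulated with TNF-α. Luciferase read-out of inhibition gives IC50, the mean of at least three independent experiments each with triplicates.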

HepG2 = test: Antiproliferative activity against human HepG2 cells after 48 hrs by MTT assay; format: functional, cell-based; settings: HepG2, 48 h; summary of the method: as §1
NCI-H460 = test: Antiproliferative activity against human NCI-H460 cells after 48 hrs by MTT assay; format: functional, cell-based; settings: NCI-H460, 48 h; summary of the method: as §1
MGC-803 = test: Antiproliferative activity against human MGC803 cells after 48 hrs by MTT assay; format: functional, cell-based; settings: MGC-803, 48 h; summary of the method: as §1
A549 [2] = test: Antiproliferative activity against human A549 cells after 48 hrs by MTT assay; format: functional, cell-based; settings: A549, 48 h; summary of the method: as §1
MG-63 = test: Antiproliferative activity against human MG63 cells after 48 hrs by MTT assay; format: functional, cell-based; settings: MG-63, 48 h; summary of the method: as §1
[3] = target: T1, Inhibitor of NF-kappa-B kinase alpha/beta (Homo sapiens) (UniProt O14920+O15111); test: Inhibition of IKKalpha/beta-mediated IkappaBalpha phosphorylation in human A549 cells after 24 hrs by Western blot analysis; format: cell-based
Summary of the method: (§2)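 A549 cells exposed to 5, 10 and 20 µM for 24 h. Western blots probed for NF-κB, p-IκBα, IκBα and p-IKKα/β, with GAPDH as internal control. Three experiments, representative blot shown.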

Homo sapiens = species: Homo sapiens; test: Inhibition of TNF-alpha induced activation of NF-kappaB (unknown origin) assessed as reduction in DNA binding ability at 5 to 20 uM by cell based ELISA relative to TNF-alpha alone
Summary of the method: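 ELISA-type DNA-binding assay of NF-κB in TNF-α-stimulated A549 cells treated at 5, 10 and 20 µM. Compared against untreated and TNF-α-only controls. Mean ± SD, p < 0.05, three runs.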

[4] = target: T1, Inhibitor of NF-kappa-B kinase alpha/beta (Homo sapiens); test: Inhibition of IKKalpha/beta phosphorylation in human A549 cells up to 20 uM after 24 hrs by Western blot analysis; format: cell-based; summary of the method: as §2
A549 [5] = test: Reduction in IkappaBalpha level in human A549 cells up to 20 uM after 24 hrs by Western blot analysis; format: functional, cell-based; summary of the method: as §2
SK-OV-3 = test: Growth inhibition of cisplatin sensitive human SKOV3 cells after 48 hrs by MTT assay; format: functional, cell-based; settings: SK-OV-3, 48 h
Summary of the method: (§3)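 MTT growth inhibition in the paired ovarian lines, cisplatin-sensitive SK-OV-3 and cisplatin-resistant SK-OV-3/CDDP. IC50 given as mean ± S.D. of three separate experiments, each in triplicate.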

[6] = Growth inhibition of cisplatin-resistant human SKOV3/DDP cells after 48 hrs by MTT assay; format: functional; settings: SK-OV-3, 48 h; summary of the method: as §3
[7] = Selectivity ratio of IC50 for cisplatin-resistant human SKOV3/DDP cells to IC50 for cisplatin sensitive human SKOV3 cells; format: functional
Summary of the method: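 IC50 determined in resistant SK-OV-3/CDDP cells divided by IC50 in parental SK-OV-3 cells. Each IC50 by MTT, three separate experiments each in triplicate.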

A549 [8] = test: Induction of apoptosis in human A549 cells after 24 hrs by annexin V-FITC/propidium iodide staining-based flow cytometry analysis; format: functional, cell-based
Summary of the method: (§4)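 A549 cells treated at 5, 10 and 20 µM for 24 h, then harvested and stained with Annexin V-FITC and PI. Flow cytometry quadrants: Q1 necrotic, Q2 late apoptotic/necrotic, Q3 early apoptotic, Q4 living. Performed three times.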

A549 [9] = test: Induction of apoptosis in human A549 cells assessed as early apoptotic cells at 5 uM after 24 hrs by annexin V-FITC/propidium iodide staining-based flow cytometry analysis (reference value: 1.28%); format: functional; summary of the method: as §4
A549 [10] = test: Induction of apoptosis in human A549 cells assessed as early apoptotic cells at 10 uM after 24 hrs by annexin V-FITC/propidium iodide staining-based flow cytometry analysis (reference value: 1.28%); format: functional; summary of the method: as §4
A549 [11] = test: Induction of apoptosis in human A549 cells assessed as late apoptotic cells at 10 uM after 24 hrs by annexin V-FITC/propidium iodide staining-based flow cytometry analysis (reference value: 2.20%); format: functional; summary of the method: as §4
A549 [12] = test: Induction of apoptosis in human A549 cells assessed as early apoptotic cells at 20 uM after 24 hrs by annexin V-FITC/propidium iodide staining-based flow cytometry analysis (reference value: 1.28%); format: functional; summary of the method: as §4
A549 [13] = test: Induction of apoptosis in human A549 cells assessed as late apoptotic cells at 20 uM after 24 hrs by annexin V-FITC/propidium iodide staining-based flow cytometry analysis (reference value: 2.20%); format: functional; summary of the method: as §4
A549 [14] = test: Induction of apoptosis in human A549 cells assessed as viable cells at 20 uM after 24 hrs by annexin V-FITC/propidium iodide staining-based flow cytometry analysis (reference value: 96.0%); format: functional; settings: A549, 24 h, read-out: Activity; summary of the method: as §4
A549 [15] = test: Cell cycle arrest in human A549 cells assessed as accumulation at G2 phase at 5 uM after 24 hrs by propidium iodide staining based flow cytometry (reference value: 14.1%); format: functional
A549 [16] = test: Cell cycle arrest in human A549 cells assessed as accumulation at S phase at 5 uM after 24 hrs by propidium iodide staining based flow cytometry (reference value: 38.76%); format: functional
A549 [17] = test: Cell cycle arrest in human A549 cells assessed as accumulation at G2 phase at 10 uM after 24 hrs by propidium iodide staining based flow cytometry (reference value: 14.1%); format: functional
A549 [18] = test: Cell cycle arrest in human A549 cells assessed as accumulation at G1 phase at 20 uM after 24 hrs by propidium iodide staining based flow cytometry (reference value: 47.0%); format: functional
A549 [19] = test: Cell cycle arrest in human A549 cells assessed as accumulation at G2 phase at 20 uM after 24 hrs by propidium iodide staining based flow cytometry (reference value: 14.1%); format: functional
A549 [20] = test: Induction of apoptosis in human A549 cells assessed as hyper condensed nuclei at 5 to 20 uM after 24 hrs by Hoechst […] staining based fluorescence microscopic method; format: functional, cell-based
Summary of the method: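 After 24 h exposure at 5, 10 and 20 µM, A549 cells harvested and stained with Hoechst 33258. Nuclear morphology, including brightly stained hypercondensed nuclei, inspected against untreated control. Three experiments.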

A549 [21] = test: Antimigratory activity against human A549 cells after 24 hrs by crystal violet staining based fluorescence microscopic analysis; format: functional, cell-based
Summary of the method: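 Transwell migration of A549 cells incubated at 5, 10 and 20 µM for 24 h. Performed three times, representative images shown.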

A549 [22] = test: Induction of ROS generation in human A549 cells at 5 to 20 uM after 24 hrs by DCFH-DA staining-based fluorescence microscopic analysis; format: functional, cell-based
Summary of the method: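 Intracellular ROS in A549 cells after 24 h incubation, using DCF-DA probe. Green cytoplasmic fluorescence viewed by fluorescence microscopy against untreated control. Three experiments.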

IC50 [1]: 0.97 µM
IC50 (HepG2): 9.11 µM
IC50 (NCI-H460): 8.28 µM
IC50 (MGC-803): 8.73 µM
IC50 (A549 [2]): 6.25 µM
inhibition [3]: Dose-dependent effect
inhibition [4]: Active
IC50 (SK-OV-3): 9.75 µM
Compound: CCOP(=O)(OCC)C(Nc1ccc(CC(=O)NCCCCNC(=O)[C@@]2(C)CC[C@]3(C)CC[C@]4(C)C(=CC(=O)[C@@H]5[C@@]6(C)CC[C@H](OC(C)=O)C(C)(C)[C@@H]6CC[C@]54C)[C@@H]3C2)cc1)c1ccc(F)cc1 (some centres undefined)
IC50 (L02): > 50 µM
IC50 (MG-63): 9.01 µM
fold change (FC) (Homo sapiens): 2.3
Activity (A549 [5]): Active
IC50 [6]: 8.94 µM
Ratio IC50 [7]: 0.92
Activity (A549 [8]): Dose-dependent effect
Activity (A549 [9]): 1.96%
Activity (A549 [10]): 19.1%
Activity (A549 [11]): 22.6%
Activity (A549 [12]): 19.5%
Activity (A549 [13]): 39.7%
viability at 20 µM (A549 [14]): 40.3%
Activity (A549 [15]): 0%
Activity (A549 [16]): 40.09%
Activity (A549 [17]): 9.9%
Activity (A549 [18]): 43.02%
Activity (A549 [19]): 2.66%
Activity (A549 [20]): Active
Activity (A549 [21]): Dose-dependent effect
Activity (A549 [22]): Active

— ChEMBL document CHEMBL4382268, “Glycyrrhetinic acid derivatives containing aminophosphonate ester species as multidrug resistance reversers that block the NF-κB pathway and cell proliferation” (Bioorg Med Chem Lett, 2018)
